These results are taken from ChEMBL document CHEMBL3792351, “Synthesis and anti-inflammatory activity evaluation of a novel series of 6-phenoxy-[1,2,4]triazolo[3,4-a]phthalazine-3-carboxamide derivatives” (Bioorg Med Chem Lett, 2016).

The source made the active and inactive calls. No cut-off for these calls is given here.

The subject of series [1] is HeLa. In words: Inhibition of TNFalpha-induced NFkappaB (unknown origin) activation expressed in human HeLa cells at 100 uM pre-incubated for 8 hrs followed by stimulation with TNFalpha for 8 hrs by luciferase reporter assay. It is filed as cell-based. A digest of the protocol: (§1)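 HeLa cells transiently transfected 48 h with NF-κB-dependent luciferase reporter, pretreated 8 h with compounds (100 μM screen or indicated concentrations), then TNF-α (10 ng/ml) 8 h; luciferase activity read. Mean ± standard deviation, three independent experiments; compared with TNF-α-stimulated cells.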

The subject of series [2] is HeLa. In words: Inhibition of TNFalpha-induced NFkappaB (unknown origin) activation expressed in human HeLa cells pre-incubated for 8 hrs followed by stimulation with TNFalpha for 8 hrs by luciferase reporter assay. It is filed as cell-based. A digest of the protocol:
as §1

Series [3] relates to Mus musculus. In words: Antiinflammatory activity in Kunming mouse assessed as inhibition of xylene-induced ear edema at 50 mg/kg, po administered 2 hrs before xylene challenge measured after 30 mins relative to vehicle treated control. It is filed as functional. The method, boiled down:
(§2)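 Kunming mice (18-22 g), xylene ear edema; compound given orally at 1, 2, 3, 4, 5 or 6 h before xylene application. Inhibition (%) vs vehicle control group at the corresponding time; p<0.05 vs vehicle.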

In series [4] the test system is Mus musculus. In words: Antiinflammatory activity in Kunming mouse assessed as inhibition of xylene-induced ear edema at 50 mg/kg, po administered 4 hrs before xylene challenge measured after 30 mins relative to vehicle treated control. It is filed as functional. The method, boiled down:
as §2

Series [5] has as its system Mus musculus. Put plainly: Antiinflammatory activity in Kunming mouse assessed as inhibition of xylene-induced ear edema at 50 mg/kg, po administered 1 hr before xylene challenge measured after 30 mins relative to vehicle treated control. The series is classed as functional. A digest of the protocol: as §2
Series [6] concerns Mus musculus. In words: Antiinflammatory activity in Kunming mouse assessed as inhibition of xylene-induced ear edema at 50 mg/kg, po administered 3 hrs before xylene challenge measured after 30 mins relative to vehicle treated control. The series is classed as functional. The method, boiled down: as §2
The subject of series [7] is HeLa. Put plainly: Cytotoxicity against human HeLa cells assessed as cell viability at 100 uM after 24 hrs by MTT assay. It is filed as cell-based. The method, boiled down:
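HeLa cells treated with compounds at indicated concentrations for 24 h; viability by MTT. Mean ± standard deviation of three independent experiments.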

The subject of series [8] is Mus musculus. In words: Antiinflammatory activity in Kunming mouse assessed as inhibition of xylene-induced ear edema at 50 mg/kg, po administered 6 hrs before xylene challenge measured after 30 mins relative to vehicle treated control. It is filed as functional. The method, boiled down: as §2
Series [9] concerns Mus musculus. Put plainly: Antiinflammatory activity in Kunming mouse assessed as inhibition of xylene-induced ear edema at 50 mg/kg, po administered 5 hrs before xylene challenge measured after 30 mins relative to vehicle treated control. The series is classed as functional. A digest of the protocol: as §2
For series [10], the system named is Mus musculus. In words: Antiinflammatory activity in Kunming mouse assessed as inhibition of xylene-induced ear edema at 50 mg/kg, ip administered 0.5 hrs before xylene challenge measured after 30 mins relative to vehicle treated control. The series is classed as functional. A digest of the protocol:
(§3)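 Xylene-induced ear edema, Kunming mice (18-22 g), 8 per group; drug-treated, indomethacin and normal control groups; single i.p. dose. Edema reported in mg (mean ± SEM), inhibition rate (%) vs DMSO vehicle group; p<0.05 vs vehicle.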

Series [11] has as its system Mus musculus. Put plainly: Antiinflammatory activity in Kunming mouse assessed as inhibition of xylene-induced ear edema at 100 mg/kg, po administered 5 hrs before xylene challenge measured after 30 mins relative to vehicle treated control. The series is classed as functional.
Series [12] has as its system Mus musculus. Put plainly: Antiinflammatory activity in Kunming mouse assessed as inhibition of xylene-induced ear edema at 100 mg/kg, ip administered 0.5 hrs before xylene challenge measured after 30 mins relative to vehicle treated control. The series is classed as functional. A digest of the protocol:
as §3

Series [13] concerns Mus musculus. Put plainly: Antiinflammatory activity in Kunming mouse assessed as inhibition of xylene-induced ear edema at 100 mg/kg, po administered 6 hrs before xylene challenge measured after 30 mins relative to vehicle treated control. The series is classed as functional.
The test system of series [14] is Mus musculus. In words: Antiinflammatory activity in Kunming mouse assessed as inhibition of xylene-induced ear edema at 100 mg/kg, po administered 4 hrs before xylene challenge measured after 30 mins relative to vehicle treated control. It is filed as functional.
Series [15] has as its system Mus musculus. In words: Antiinflammatory activity in Kunming mouse assessed as inhibition of xylene-induced ear edema at 100 mg/kg, po administered 1 hr before xylene challenge measured after 30 mins relative to vehicle treated control. The series is classed as functional.
Series [16] concerns Mus musculus. In words: Antiinflammatory activity in Kunming mouse assessed as inhibition of xylene-induced ear edema at 100 mg/kg, po administered 3 hrs before xylene challenge measured after 30 mins relative to vehicle treated control. It is filed as functional.
The test system of series [17] is Mus musculus. Put plainly: Antiinflammatory activity in Kunming mouse assessed as inhibition of xylene-induced ear edema at 100 mg/kg, po administered 2 hrs before xylene challenge measured after 30 mins relative to vehicle treated control. It is filed as functional.

Regarding `NC(=O)c1nnc2c3ccccc3c(Oc3ccc(Cl)cc3)nn12`, the inhibition result in the series on HeLa [1] was “Active”.

`NC(=O)c1nnc2c3ccccc3c(Oc3ccccc3F)nn12`: in the series with HeLa [1], the inhibition result was “Active”.

In the case of `NC(=O)c1nnc2c3ccccc3c(Oc3ccc(F)cc3)nn12`, the inhibition result with HeLa [1] was “Active”.

As for `NC(=O)c1nnc2c3ccccc3c(Oc3cccc(F)c3)nn12`, the inhibition result in the series on HeLa [1] was “Active”.

Take `NC(=O)c1nnc2c3ccccc3c(Oc3ccc(Br)cc3)nn12`: in the series with HeLa [1], the inhibition result was “Active”.

For `Cc1cccc2c3c(ccc12)C1=C(C(=O)C3=O)[C@@H](C)CO1`, in the series with HeLa [1], the inhibition entry was “Active”.

`NC(=O)c1nnc2c3ccccc3c(Oc3cccc(Cl)c3)nn12`: in the series on HeLa [1], the inhibition entry is “Active”.

In the case of `Cc1ccc(Oc2nn3c(C(N)=O)nnc3c3ccccc23)cc1`, the inhibition result in the series with HeLa [1] is “Active”.

Take `Cc1cccc(Oc2nn3c(C(N)=O)nnc3c3ccccc23)c1`: the inhibition entry in the series with HeLa [2] is “Dose-dependent effect”. Also, the inhibition in vivo at 50 mg/kg came out at 8.92% with Mus musculus [3]; 38.9% with Mus musculus [4]; 5.63% in the series on Mus musculus [5]; 22.7% in the series on Mus musculus [6]; 8.19% in the series with Mus musculus [8]; 22.4% with Mus musculus [9]. For the same molecule, the inhibition in vivo at 50 mg/kg in the series on Mus musculus [10] is 58.2%. Further, the Activity result with HeLa [7] was “Non-toxic”. Also, the inhibition result in the series with HeLa [1] was “Active”.

With `COc1ccc(Oc2nn3c(C(N)=O)nnc3c3ccccc23)cc1`, the inhibition entry in the series on HeLa [1] is “Active”.

As for `NC(=O)c1nnc2c3ccccc3c(Oc3ccc(Cl)cc3Cl)nn12`, the inhibition entry with HeLa [2] was “Dose-dependent effect”. Further, the Activity entry in the series on HeLa [7] was “Toxic”. In the series with HeLa [1], the inhibition entry is “Active”.

Consider `COc1ccc2c(c1)c(CC(=O)O)c(C)n2C(=O)c1ccc(Cl)cc1` [INDOMETHACIN], for which the inhibition in vivo at 100 mg/kg with Mus musculus [11] was determined as 53.5%; in the series with Mus musculus [12], 59.2%; in the series on Mus musculus [13] it was 29.6%; in the series with Mus musculus [14] it was 63.4%; in the series with Mus musculus [15], 19.1%; in the series on Mus musculus [16], 27.7%. Also, the inhibition in vivo at 100 mg/kg in the series with Mus musculus [17] is 22.5%.

On to `Cc1ccccc1Oc1nn2c(C(N)=O)nnc2c2ccccc12`, for which the inhibition result in the series on HeLa [1] is “Active”.
